Results published in ChEMBL document CHEMBL1250451, “Mechanistic insights into a Ca2+-dependent family of alpha-mannosidases in a human gut symbiont” (Nat Chem Biol, 2010).
Numbering of substitutions follows the chain as printed. Names and notes keep the numbering of the source.

Key:
Assay type in all cases: protein assay; call rule not given here
[1] = target: Alpha-1,2-mannosidase (BT_2948) (Bacteroides thetaiotaomicron, UniProt Q8A3K6); test: Inhibition of Bacteroides thetaiotaomicron GH92 alpha-mannosidase 2948 assessed as reduction of mannose release using 4NP-mannopyranoside substrate
In short: (§1)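 Recombinant His-tagged GH92 enzymes were expressed in E. coli Tuner or B834 and purified by IMAC. Mannose release was measured at 37 °C in 100 mM MOPS, pH 7.0, with 2 mM CaCl2. The read-out was a coupled-enzyme mannose detection system with ATP and NADP+ at 1 mM, following NADPH at 340 nm. At least five inhibitor concentrations were tested, with substrate ≪ Km. Ki was taken from the x-intercept of […] versus inhibitor concentration.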

[2] = target: Alpha-1,2-mannosidase (BT_4092) (Bacteroides thetaiotaomicron, UniProt Q8A0C9); test: Inhibition of Bacteroides thetaiotaomicron GH92 alpha-mannosidase 4092 assessed as reduction of mannose release using 4NP-mannopyranoside substrate; in short: as §1
[3] = target: Glycoside hydrolase family 92 (BT_3962) (Bacteroides thetaiotaomicron, UniProt Q8A0Q9); test: Inhibition of Bacteroides thetaiotaomicron GH92 alpha-mannosidase 3962 assessed as reduction of mannose release using 4NP-mannopyranoside substrate; in short: as §1
[4] = target: Glycoside hydrolase family 92 (BT_3963) (Bacteroides thetaiotaomicron, UniProt Q8A0Q8); test: Inhibition of Bacteroides thetaiotaomicron GH92 alpha-mannosidase 3963 assessed as reduction of mannose release using 4NP-mannopyranoside substrate; in short: as §1
[5] = target: Alpha-1,2-mannosidase family protein (BT_1032) (Bacteroides thetaiotaomicron, UniProt Q8A8Y5); test: Inhibition of Bacteroides thetaiotaomicron GH92 alpha-mannosidase 1032 assessed as reduction of mannose release using 4NP-mannopyranoside substrate; in short: as §1
[6] = target: Alpha-1,2-mannosidase (BT_3994) (Bacteroides thetaiotaomicron, UniProt Q8A0M7); test: Inhibition of Bacteroides thetaiotaomicron GH92 alpha-mannosidase 3994 assessed as reduction of mannose release using 4NP-mannopyranoside substrate; in short: as §1
[7] = target: Alpha-1,2-mannosidase family protein (BT_4093) (Bacteroides thetaiotaomicron, UniProt Q8A0C8); test: Inhibition of Bacteroides thetaiotaomicron GH92 alpha-mannosidase 4093 assessed as reduction of mannose release using 4NP-mannopyranoside substrate; in short: as §1
[8] = target: Alpha-1,2-mannosidase, putative (BT_3130) (Bacteroides thetaiotaomicron, UniProt Q8A325); test: Inhibition of Bacteroides thetaiotaomicron GH92 alpha-mannosidase 3130 assessed as reduction of mannose release using 4NP-mannopyranoside substrate; in short: as §1
[9] = target: T1, Alpha-1,2-mannosidase (BT_2199) (Bacteroides thetaiotaomicron, UniProt Q8A5N9); test: Inhibition of Bacteroides thetaiotaomicron GH92 alpha-mannosidase 2199 assessed as reduction of mannose release using 4NP-mannopyranoside substrate
T1 sequence (Q8A5N9 whole entry): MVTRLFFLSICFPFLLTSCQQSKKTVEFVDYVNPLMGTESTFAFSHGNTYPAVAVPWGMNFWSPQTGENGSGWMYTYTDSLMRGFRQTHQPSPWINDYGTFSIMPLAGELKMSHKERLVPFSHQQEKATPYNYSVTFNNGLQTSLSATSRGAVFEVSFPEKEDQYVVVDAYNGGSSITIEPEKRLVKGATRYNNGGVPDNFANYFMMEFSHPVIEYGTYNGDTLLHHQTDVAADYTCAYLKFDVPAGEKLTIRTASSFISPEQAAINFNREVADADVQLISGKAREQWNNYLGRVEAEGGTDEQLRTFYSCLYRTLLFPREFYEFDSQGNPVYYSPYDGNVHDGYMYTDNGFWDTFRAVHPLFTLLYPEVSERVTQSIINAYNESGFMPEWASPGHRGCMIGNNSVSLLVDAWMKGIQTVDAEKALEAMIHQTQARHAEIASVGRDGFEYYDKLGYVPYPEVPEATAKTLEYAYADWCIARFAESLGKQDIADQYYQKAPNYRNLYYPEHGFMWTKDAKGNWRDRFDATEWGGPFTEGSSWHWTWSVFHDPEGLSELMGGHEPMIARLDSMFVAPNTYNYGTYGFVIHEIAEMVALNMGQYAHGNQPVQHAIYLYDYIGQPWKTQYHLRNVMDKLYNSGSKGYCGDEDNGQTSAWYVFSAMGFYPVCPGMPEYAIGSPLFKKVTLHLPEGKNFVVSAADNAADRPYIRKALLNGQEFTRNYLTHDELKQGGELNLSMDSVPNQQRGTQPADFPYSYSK
In short: (§2)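 Recombinant enzymes expressed in E. coli. Bt3990 was purified by IMAC, anion exchange and size exclusion; Bt2199 by IMAC only. Ki was measured with at least five inhibitor concentrations at a substrate concentration ≪ Km for each enzyme. Ki was taken as the x-axis intercept of a plot of […] against inhibitor concentration.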

[10] = target: Alpha-1,2-mannosidase (BT_3965) (Bacteroides thetaiotaomicron, UniProt Q8A0Q6); test: Inhibition of Bacteroides thetaiotaomicron GH92 alpha-mannosidase 3965 assessed as reduction of mannose release using 4NP-mannopyranoside substrate; in short: as §1
[11] = target: Alpha-1,2-mannosidase (BT_3991) (Bacteroides thetaiotaomicron, UniProt Q8A0N0); test: Inhibition of Bacteroides thetaiotaomicron GH92 alpha-mannosidase 3991 assessed as reduction of mannose release using 4NP-mannopyranoside substrate; in short: as §1
[12] = target: Alpha-1,2-mannosidase (BT_1878) (Bacteroides thetaiotaomicron, UniProt Q8A6K3); test: Inhibition of Bacteroides thetaiotaomicron GH92 alpha-mannosidase 1878 assessed as reduction of mannose release using 4NP-mannopyranoside substrate; in short: as §1
[13] = target: Alpha-1,2-mannosidase (BT_3858) (Bacteroides thetaiotaomicron, UniProt Q8A113); test: Inhibition of Bacteroides thetaiotaomicron GH92 alpha-mannosidase 3858 assessed as reduction of mannose release using 4NP-mannopyranoside substrate; in short: as §1
[14] = target: Alpha-1,2-mannosidase (BT_3784) (Bacteroides thetaiotaomicron, UniProt Q8A182); test: Inhibition of Bacteroides thetaiotaomicron GH92 alpha-mannosidase 3784 assessed as reduction of mannose release using 4NP-mannopyranoside substrate; in short: as §1
[15] = target: Alpha-1,2-mannosidase, putative (BT_4073) (Bacteroides thetaiotaomicron, UniProt Q8A0E8); test: Inhibition of Bacteroides thetaiotaomicron GH92 alpha-mannosidase 4073 assessed as reduction of mannose release using 4NP-mannopyranoside substrate; in short: as §1
[16] = target: Alpha-1,2-mannosidase (BT_3990) (Bacteroides thetaiotaomicron, UniProt Q8A0N1); test: Inhibition of Bacteroides thetaiotaomicron GH92 alpha-mannosidase 3990 assessed as reduction of mannose release using 4NP-mannopyranoside substrate; in short: as §2
[17] = substrate: O=[N+]([O-])c1ccc(O[C@H]2O[C@H](CO)[C@@H](O)[C@H](O)[C@@H]2O)cc1; test: (§3) Ratio of Kcat to Km for Bacteroides thetaiotaomicron GH92 alpha-mannosidase 2199 D648N mutant assessed as as mannose release after 16 hrs by HPLC relative to wild type enzyme
[18] = substrate: OC[C@H]1O[C@H](O[C@H]2[C@@H](O)[C@H](O)[C@@H](CO)O[C@@H]2O)[C@@H](O)[C@@H](O)[C@@H]1O; test: as §3
[19] = substrate: O=[N+]([O-])c1ccc(O[C@H]2O[C@H](CO)[C@@H](O)[C@H](O)[C@@H]2O)cc1; test: (§4) Activity of Bacteroides thetaiotaomicron GH92 alpha-mannosidase 2199 D648N mutant assessed as as mannose release after 16 hrs by HPLC relative to wild type enzyme
[20] = substrate: OC[C@H]1O[C@H](O[C@H]2[C@@H](O)[C@H](O)[C@@H](CO)O[C@@H]2O)[C@@H](O)[C@@H](O)[C@@H]1O; test: as §4
[21] = substrate: O=[N+]([O-])c1ccc(O[C@H]2O[C@H](CO)[C@@H](O)[C@H](O)[C@@H]2O)cc1; test: (§5) Ratio of Kcat to Km for Bacteroides thetaiotaomicron GH92 alpha-mannosidase GH92 alpha-mannosidase 3990 assessed as mannose release after 16 hrs by HPLC
[22] = substrate: OC[C@H]1O[C@H](O[C@H]2[C@@H](O)[C@H](O)[C@@H](CO)O[C@@H]2O)[C@@H](O)[C@@H](O)[C@@H]1O; test: as §5
[23] = substrate: O=[N+]([O-])c1ccc(O[C@H]2O[C@H](CO)[C@@H](O)[C@H](O)[C@@H]2O)c([N+](=O)[O-])c1; test: as §5
[24] = substrate: O=[N+]([O-])c1ccc(O[C@H]2O[C@H](CO)[C@@H](O)[C@H](O)[C@@H]2O)cc1; test: (§6) Activity of Bacteroides thetaiotaomicron GH92 alpha-mannosidase GH92 alpha-mannosidase 3990 assessed as mannose release after 16 hrs by HPLC
[25] = substrate: OC[C@H]1O[C@H](O[C@H]2[C@@H](O)[C@H](O)[C@@H](CO)O[C@@H]2O)[C@@H](O)[C@@H](O)[C@@H]1O; test: as §6

Glycoside hydrolase family 92 (BT_3963), sequence (Q8A0Q8 whole entry, change not shown): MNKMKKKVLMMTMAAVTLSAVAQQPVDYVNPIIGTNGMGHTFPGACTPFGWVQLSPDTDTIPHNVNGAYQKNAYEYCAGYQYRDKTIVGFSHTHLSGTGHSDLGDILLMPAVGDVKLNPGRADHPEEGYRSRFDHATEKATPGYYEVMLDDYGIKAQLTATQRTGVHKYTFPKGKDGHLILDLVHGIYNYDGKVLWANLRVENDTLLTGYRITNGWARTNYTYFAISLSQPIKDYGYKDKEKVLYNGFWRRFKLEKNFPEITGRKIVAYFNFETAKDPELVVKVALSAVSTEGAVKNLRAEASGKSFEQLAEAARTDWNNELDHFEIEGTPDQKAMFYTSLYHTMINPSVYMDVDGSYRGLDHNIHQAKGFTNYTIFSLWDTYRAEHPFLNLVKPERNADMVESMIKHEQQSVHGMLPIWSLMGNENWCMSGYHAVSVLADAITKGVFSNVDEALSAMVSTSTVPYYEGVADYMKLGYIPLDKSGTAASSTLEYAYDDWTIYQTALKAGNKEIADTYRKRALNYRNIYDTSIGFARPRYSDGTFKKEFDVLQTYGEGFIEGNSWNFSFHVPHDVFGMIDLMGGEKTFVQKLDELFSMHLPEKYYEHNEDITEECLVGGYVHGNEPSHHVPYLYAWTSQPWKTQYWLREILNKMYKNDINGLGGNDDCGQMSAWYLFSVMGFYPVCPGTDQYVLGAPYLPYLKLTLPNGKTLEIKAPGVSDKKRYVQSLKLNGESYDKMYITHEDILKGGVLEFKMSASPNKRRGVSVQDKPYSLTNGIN
Alpha-1,2-mannosidase (BT_3858), sequence (Q8A113 whole entry, change not shown): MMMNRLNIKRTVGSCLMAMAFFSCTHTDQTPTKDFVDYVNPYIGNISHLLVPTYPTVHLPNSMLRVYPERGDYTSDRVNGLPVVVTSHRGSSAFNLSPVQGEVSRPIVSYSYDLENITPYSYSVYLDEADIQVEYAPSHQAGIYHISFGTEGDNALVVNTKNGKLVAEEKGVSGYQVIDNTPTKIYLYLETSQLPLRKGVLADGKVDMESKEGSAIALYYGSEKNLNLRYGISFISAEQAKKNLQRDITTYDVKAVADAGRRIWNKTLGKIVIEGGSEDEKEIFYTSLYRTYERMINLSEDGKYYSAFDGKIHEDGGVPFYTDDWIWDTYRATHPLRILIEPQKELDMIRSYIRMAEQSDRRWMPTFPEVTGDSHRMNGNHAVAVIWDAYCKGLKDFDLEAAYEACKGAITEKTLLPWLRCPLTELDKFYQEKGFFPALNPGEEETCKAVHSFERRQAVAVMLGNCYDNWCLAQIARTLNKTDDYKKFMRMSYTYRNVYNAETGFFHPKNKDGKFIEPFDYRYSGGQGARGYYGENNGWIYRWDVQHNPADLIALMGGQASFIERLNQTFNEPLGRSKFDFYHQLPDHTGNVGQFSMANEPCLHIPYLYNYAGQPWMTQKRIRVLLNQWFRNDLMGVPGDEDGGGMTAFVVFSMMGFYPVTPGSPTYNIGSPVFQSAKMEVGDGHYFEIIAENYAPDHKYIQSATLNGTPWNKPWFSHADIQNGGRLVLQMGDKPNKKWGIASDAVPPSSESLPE
Alpha-1,2-mannosidase (BT_4092), sequence (Q8A0C9 whole entry, change not shown): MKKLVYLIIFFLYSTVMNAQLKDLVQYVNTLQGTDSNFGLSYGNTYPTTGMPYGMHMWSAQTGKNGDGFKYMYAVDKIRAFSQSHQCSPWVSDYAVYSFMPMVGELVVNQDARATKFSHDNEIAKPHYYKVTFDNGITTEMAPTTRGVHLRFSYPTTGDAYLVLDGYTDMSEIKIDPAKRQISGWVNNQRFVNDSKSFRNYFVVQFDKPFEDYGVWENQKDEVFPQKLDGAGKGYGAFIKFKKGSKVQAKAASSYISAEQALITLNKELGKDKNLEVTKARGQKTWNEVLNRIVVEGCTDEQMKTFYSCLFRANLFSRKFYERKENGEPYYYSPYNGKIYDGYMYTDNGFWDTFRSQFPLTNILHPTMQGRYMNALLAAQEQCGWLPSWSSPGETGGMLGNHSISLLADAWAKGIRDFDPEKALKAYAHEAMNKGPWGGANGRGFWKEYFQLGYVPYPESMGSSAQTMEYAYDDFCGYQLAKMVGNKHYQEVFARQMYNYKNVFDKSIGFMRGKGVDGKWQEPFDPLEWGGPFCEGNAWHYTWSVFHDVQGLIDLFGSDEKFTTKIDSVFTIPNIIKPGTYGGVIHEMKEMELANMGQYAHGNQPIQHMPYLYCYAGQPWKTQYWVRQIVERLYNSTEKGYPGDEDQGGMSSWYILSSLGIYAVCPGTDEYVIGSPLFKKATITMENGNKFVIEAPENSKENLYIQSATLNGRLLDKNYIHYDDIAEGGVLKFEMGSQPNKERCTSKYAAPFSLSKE
Alpha-1,2-mannosidase (BT_3991), sequence (Q8A0N0 whole entry, change not shown): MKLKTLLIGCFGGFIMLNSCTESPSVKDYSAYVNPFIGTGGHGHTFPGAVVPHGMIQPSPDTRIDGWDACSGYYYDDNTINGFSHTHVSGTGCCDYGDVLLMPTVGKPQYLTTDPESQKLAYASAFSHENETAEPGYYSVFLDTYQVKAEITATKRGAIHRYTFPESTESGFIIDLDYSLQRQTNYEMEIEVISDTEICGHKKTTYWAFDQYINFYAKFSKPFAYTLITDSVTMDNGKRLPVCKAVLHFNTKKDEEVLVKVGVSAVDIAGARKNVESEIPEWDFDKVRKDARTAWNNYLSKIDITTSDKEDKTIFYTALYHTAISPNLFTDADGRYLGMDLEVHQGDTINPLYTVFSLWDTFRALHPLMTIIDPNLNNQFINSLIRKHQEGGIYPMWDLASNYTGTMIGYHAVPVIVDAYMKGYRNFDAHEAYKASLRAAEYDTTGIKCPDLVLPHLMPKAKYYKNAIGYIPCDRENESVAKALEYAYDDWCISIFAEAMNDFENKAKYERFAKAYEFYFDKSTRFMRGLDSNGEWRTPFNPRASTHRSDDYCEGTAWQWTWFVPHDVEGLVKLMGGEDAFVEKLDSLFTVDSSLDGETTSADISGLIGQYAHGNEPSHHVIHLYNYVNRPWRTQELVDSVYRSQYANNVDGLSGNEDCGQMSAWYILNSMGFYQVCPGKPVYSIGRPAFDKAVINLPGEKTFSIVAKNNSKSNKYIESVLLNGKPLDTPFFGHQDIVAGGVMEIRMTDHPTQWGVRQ
Alpha-1,2-mannosidase (BT_1878), sequence (Q8A6K3 whole entry, change not shown): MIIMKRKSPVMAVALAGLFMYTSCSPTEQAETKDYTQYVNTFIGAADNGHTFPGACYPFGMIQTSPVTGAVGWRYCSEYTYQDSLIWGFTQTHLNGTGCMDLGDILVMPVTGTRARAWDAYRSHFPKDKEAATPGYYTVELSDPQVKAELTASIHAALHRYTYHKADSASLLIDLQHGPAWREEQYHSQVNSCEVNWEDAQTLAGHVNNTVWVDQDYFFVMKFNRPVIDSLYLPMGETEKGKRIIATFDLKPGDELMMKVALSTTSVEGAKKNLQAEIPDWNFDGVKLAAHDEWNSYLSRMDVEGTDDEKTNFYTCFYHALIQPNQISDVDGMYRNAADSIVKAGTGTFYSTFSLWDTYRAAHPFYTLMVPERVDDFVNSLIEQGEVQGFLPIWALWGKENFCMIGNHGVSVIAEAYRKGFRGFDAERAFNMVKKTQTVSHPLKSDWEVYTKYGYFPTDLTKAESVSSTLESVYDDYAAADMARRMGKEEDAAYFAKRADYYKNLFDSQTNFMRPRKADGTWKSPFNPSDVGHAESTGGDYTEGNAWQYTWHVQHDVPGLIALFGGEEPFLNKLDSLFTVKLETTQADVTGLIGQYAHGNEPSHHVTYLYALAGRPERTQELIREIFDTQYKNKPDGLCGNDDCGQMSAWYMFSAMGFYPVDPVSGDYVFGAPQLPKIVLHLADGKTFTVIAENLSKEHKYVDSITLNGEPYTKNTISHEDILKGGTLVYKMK
Alpha-1,2-mannosidase, putative (BT_3130), sequence (Q8A325 whole entry, change not shown): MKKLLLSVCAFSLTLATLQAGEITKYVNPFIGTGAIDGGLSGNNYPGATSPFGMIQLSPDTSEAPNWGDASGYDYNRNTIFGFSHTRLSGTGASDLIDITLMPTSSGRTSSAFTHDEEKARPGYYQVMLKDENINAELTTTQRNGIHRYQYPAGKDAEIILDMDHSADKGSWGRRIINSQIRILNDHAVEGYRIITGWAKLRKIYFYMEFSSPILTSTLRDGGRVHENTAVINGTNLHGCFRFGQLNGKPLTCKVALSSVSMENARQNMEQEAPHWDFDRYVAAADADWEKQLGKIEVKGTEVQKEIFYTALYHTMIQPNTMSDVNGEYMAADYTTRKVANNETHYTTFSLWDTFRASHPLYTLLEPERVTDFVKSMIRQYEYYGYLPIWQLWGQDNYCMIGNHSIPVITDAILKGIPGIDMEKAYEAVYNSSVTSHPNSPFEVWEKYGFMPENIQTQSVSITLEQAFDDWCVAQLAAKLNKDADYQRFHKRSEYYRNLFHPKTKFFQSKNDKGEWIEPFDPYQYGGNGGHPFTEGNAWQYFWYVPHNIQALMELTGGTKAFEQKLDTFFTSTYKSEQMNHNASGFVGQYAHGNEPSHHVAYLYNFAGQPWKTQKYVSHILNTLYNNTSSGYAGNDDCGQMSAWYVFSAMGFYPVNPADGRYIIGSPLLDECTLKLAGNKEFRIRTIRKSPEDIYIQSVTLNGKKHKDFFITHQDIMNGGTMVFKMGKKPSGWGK

## OC[C@@H]1[C@@H](O)[C@H](O)[C@H](O)c2nccn21 [MANNOIMIDAZOLE]
[1]
  Ki: 70 µM
[2]
  Ki: 1600 µM
[3]
  Ki: 270 µM
[4]
  Ki: 790 µM
[5]
  Ki: 600 µM
[6]
  Ki: 43 µM
[7]
  Ki: 860 µM
[8]
  Ki: 1 µM
[9]
  Ki: 90 µM
[10]
  Ki: 0.4 µM
[11]
  Ki: 46 µM
[12]
  Ki: 1800 µM
[13]
  Ki: 260 µM
[14]
  Ki: 5800 µM
[15]
  Ki: 360 µM

## OC[C@H]1NC[C@@H](O)[C@@H](O)[C@@H]1O [DEOXYMANNOJIRIMYCIN]
[9]
  Ki: 13000 µM
[16]
  Ki: 12000 µM

B1: Alpha-1,2-mannosidase (BT_2199) (Bacteroides thetaiotaomicron), Q8A5N9 D648N (protein)
chain: T1 sequence (Q8A5N9 whole entry) with D648N
[17]
  kcat/Km: Not Active
[18]
  kcat/Km: 0.383 M⁻¹ s⁻¹
[19]
  Km: Not Active
  kcat: Not Active
[20]
  Km: 1270 µM
  kcat: 0.000483 s⁻¹

B2: Alpha-1,2-mannosidase (BT_3990) (Bacteroides thetaiotaomicron), Q8A0N1 (protein)
chain: MKRLLLIACILNCTLLSQAKDWTQYVNPLMGSQSTFELSTGNTYPAIARPWGMNFWTPQTGKMGDGWQYTYTANKIRGFKQTHQPSPWINDYGQFSIMPIVGQPVFDEEKRASWFAHKGEVATPYYYKVYLAEHDIVTEMTPTERAVLFRFTFPENDHSYVVVDAFDKGSYIKIIPEENKIIGYTTRNSGGVPENFKNYFIIEFDKPFTYKATVENGNLQENVAEQTTDHAGAIIGFKTRKGEQVNARIASSFISFEQAAANMNELGKDNIEQLAQKGKDAWNQVLGKIEVEGGNLDQYRTFYSCLYRSLLFPRKFYELDANGQPIHYSPYNGQVLPGYMFTDTGFWDTFRCLFPLLNLMYPSVNKEMQEGLINTYLESGFFPEWASPGHRGCMVGNNSASILVDAYMKGVKVDDIKTLYEGLIHGTENVHPEVSSTGRLGYEYYNKLGYVPYDVKINENAARTLEYAYDDWCIYRLAKELKRPKKEISLFAKRAMNYKNLFDKESKLMRGRNEDGTFQSPFSPLKWGDAFTEGNSWHYTWSVFHDPQGLIDLMGGKEMFVTMMDSVFAVPPIFDDSYYGQVIHEIREMTVMNMGNYAHGNQPIQHMIYLYDYAGQPWKAQYWLRQVMDRMYTPGPDGYCGDEDNGQTSAWYVFSALGFYPVCPGTDEYVMGTPLFKKATLHFENGNSLVIDAPNNSTENFYIDSMSFNGADHTKNYLRHEDLFKGGTIKVDMSNRPNLNRGTKEEDMPYSFSKE
[21]
  kcat/Km: 21.7 M⁻¹ s⁻¹
[22]
  kcat/Km: 113000 M⁻¹ s⁻¹
[23]
  kcat/Km: 16.7 M⁻¹ s⁻¹
[24]
  Km: 4200 µM
  kcat: 0.0933 s⁻¹
[25]
  Km: 760 µM
  kcat: 86.7 s⁻¹
